SMILES strings stand for the structures. pIC50: −log10 of the molar value. Activity calls are given as the source filed them. The calls are words filed in the database; no cut-off is given here.

For one test, the target named is T1, Alkaline phosphatase, tissue-nonspecific isozyme (Mus musculus, UniProt P09242).
T1 sequence (P09242 whole entry): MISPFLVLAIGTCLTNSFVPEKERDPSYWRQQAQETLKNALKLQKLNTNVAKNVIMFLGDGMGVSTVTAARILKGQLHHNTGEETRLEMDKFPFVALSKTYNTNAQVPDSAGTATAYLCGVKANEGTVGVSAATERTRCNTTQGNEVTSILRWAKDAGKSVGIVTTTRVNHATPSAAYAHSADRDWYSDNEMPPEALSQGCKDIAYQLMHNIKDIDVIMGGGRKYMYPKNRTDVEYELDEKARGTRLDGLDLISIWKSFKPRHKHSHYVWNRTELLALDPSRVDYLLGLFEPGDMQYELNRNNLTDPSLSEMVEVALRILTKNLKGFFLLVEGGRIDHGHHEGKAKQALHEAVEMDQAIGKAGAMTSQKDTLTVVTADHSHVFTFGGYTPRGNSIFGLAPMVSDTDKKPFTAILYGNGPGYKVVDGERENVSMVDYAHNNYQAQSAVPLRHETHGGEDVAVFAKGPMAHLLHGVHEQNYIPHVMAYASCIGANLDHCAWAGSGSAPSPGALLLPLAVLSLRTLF
The test is described as follows: Inhibition of alkaline phosphatase in mouse Sarcoma 180/TG cells. Format: cell-based. As to conditions: read-out: I50. An outline of the steps: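 Partially purified particulate-bound alkaline phosphatase from Sarcoma 180/TG ascites cells (4360 units/mL); compounds tested as oxalate salts; IC50 taken as the concentration cutting observed enzyme activity by 50%.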
In the case of `Cc1ccc(C2CN3CCSC3=N2)cc1` (racemic), the pIC50 is 5.09.
On the same count and under the same terms, to `Clc1ccc(C2CN3CCSC3=N2)cc1` (racemic) belongs 5.35.
With `Brc1ccc(C2CN3C=CSC3=N2)cc1` (racemic), the pIC50 is 5.89.
Same read-out and setting: to `c1ccc2cc(C3CN4CCSC4=N3)ccc2c1` (racemic) belongs 5.05; to `c1ccc(C2CN3CCSC3=N2)cc1` (racemic), 4.42; to `Fc1ccc(C2CN3CCSC3=N2)cc1` (racemic), 4.80.
Same read-out and setting: as for `Brc1ccc([C@H]2CN3CCSC3=N2)cc1.O=C(O)C(=O)O`, the figure is 5.74; as for `C1=CN2CC(c3ccccc3)N=C2S1` (racemic), 4.35; as for `Cc1cccc(C2CN3CCSC3=N2)c1` (racemic), 4.40.
On the same count and under the same terms, to `Brc1cccc(C2CN3C=CSC3=N2)c1` (racemic) belongs 5.70.
With `C1=CN2CC(c3ccc4ccccc4c3)N=C2S1` (racemic), the pIC50 was 6.00.
The same measure, in the same setting: as for `Brc1ccc(C2CN3CCSC3=N2)cc1` (racemic), the figure is 5.59; as for `O=[N+]([O-])c1cccc(C2CN3CCSC3=N2)c1` (racemic), 4.42.
Still for that read-out and setting: as for `Cc1ccc(C2CN3C=CSC3=N2)cc1` (racemic), the figure is 5.18; as for `O=[N+]([O-])c1ccc(C2CN3C=CSC3=N2)cc1` (racemic), 5.08.
The same measure, in the same setting: as for `Cc1ccc(C2CN3C=CSC3=N2)cc1C` (racemic), the figure is 4.96; as for `C1=CN2CC(c3cccs3)N=C2S1` (racemic), 4.30.

System in a further test: not listed separately
Put plainly: Ratio of growth inhibition of mouse Sarcoma 180/TG cells in presence of […] to growth inhibition of mouse Sarcoma 180/TG cells in absence of […] at 10 uM after 96 hrs. Format: functional.
Settings: not given
An outline of the steps:
(§1)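 Log-phase Sarcoma 180/TG cells were seeded at 10^4 cells/mL in Fischer's medium with 10% horse serum at 37 °C. They were given the oxalate salt with or without 6-thioguanine (10^-6 M) for 96 h, and cell number/mL was counted. Ratio = cell count with 6-thioguanine / count without × 100.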
As for `Brc1ccc([C@H]2CN3CCSC3=N2)cc1.O=C(O)C(=O)O`, the Ratio is recorded as 69.

System in another test: not listed separately
Put plainly: Ratio of growth inhibition of mouse Sarcoma 180/TG cells in presence of […] to growth inhibition of mouse Sarcoma 180/TG cells in absence of […] at 50 uM after 96 hrs.
Settings: not given
Format: functional. An outline of the steps:
as §1
With `Brc1ccc([C@H]2CN3CCSC3=N2)cc1.O=C(O)C(=O)O`, the Ratio was determined as 66.

System in a further test: not listed separately
The test is described as follows: Ratio of growth inhibition of mouse Sarcoma 180/TG cells in presence of […] to growth inhibition of mouse Sarcoma 180/TG cells in absence of […] at 100 uM after 96 hrs. Format: functional.
Settings: not given
An outline of the steps: as §1
Take `Brc1ccc([C@H]2CN3CCSC3=N2)cc1.O=C(O)C(=O)O`: the Ratio was found to be 49.

A further test addresses T2, Alkaline phosphatase, tissue-nonspecific isozyme (Mus musculus) (UniProt P09242).
T2 sequence (whole entry): T1 sequence (P09242 whole entry)
Put plainly: Inhibition of alkaline phosphatase in mouse Sarcoma 180/TG cells up to 5 x 10^-4 M. It is filed as cell-based.
Settings: not given
In a few lines: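 Particulate-bound alkaline phosphatase, partially purified from Sarcoma 180/TG ascites cells (4360 units/mL), exposed to oxalate salts at concentrations up to at least 5 x 10^-4 M and checked for significant inhibition.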
With `CC(=O)/N=c1\sccn1CC(O)c1ccc(C)c(C)c1` (racemic), the inhibition result was “inactive”.
The same measure, in the same setting: as for `CSc1nc(-c2ccccc2)c[nH]1`, the entry is “inactive”; as for `N=c1sccn1CC(=O)c1ccc(Br)cc1`, “inactive”; as for `CSc1nc(-c2ccccc2)cn1CCO`, “inactive”.
Still for that read-out and setting: to `N=c1sccn1CC(=O)c1ccc([N+](=O)[O-])cc1` belongs “inactive”; to `CC(=O)/N=C1\SCCN1CC(O)c1cccc(C)c1` (racemic), “inactive”.
Still for that read-out and setting: as for `CC(=O)/N=c1\sccn1CC(O)c1ccc(C)cc1` (racemic), the entry is “inactive”; as for `N=C1SCCN1CC(=O)c1ccc2ccccc2c1`, “inactive”.
Regarding `Cc1cccc(C(=O)CN2CCSC2=N)c1`, the inhibition entry was “inactive”.
Still for that read-out and setting: to `CC(=O)/N=C1\SCCN1CC(O)c1ccc2ccccc2c1` (racemic) belongs “inactive”; to `CC(=O)/N=C1\SCCN1CC(=O)c1ccc2ccccc2c1`, “inactive”.
The same measure, in the same setting: to `CC(=O)/N=c1\sccn1CC(=O)c1ccc(Br)cc1` belongs “inactive”.
For `CC(=O)/N=c1\sccn1CC(=O)c1ccc([N+](=O)[O-])cc1`, the inhibition result was “inactive”.
Still for that read-out and setting: as for `CC(=O)/N=c1\sccn1CC(=O)c1ccc(C)c(C)c1`, the entry is “inactive”; as for `CC(=O)/N=c1\sccn1CC(O)c1ccc2ccccc2c1` (racemic), “inactive”; as for `CC(=O)/N=c1\sccn1CC(O)c1ccc(Br)cc1` (racemic), “inactive”.
The same measure, in the same setting: to `CC(=O)/N=C1\SCCN1CC(=O)c1cccc(C)c1` belongs “inactive”.
On the same count and under the same terms, as for `CC(=O)/N=c1\sccn1CC(=O)c1ccc(C)cc1`, the entry is “inactive”; as for `Cc1ccc(C(=O)Cn2ccsc2=N)cc1`, “inactive”.
For `CC(=O)/N=c1\sccn1CC(=O)c1ccc2ccccc2c1`, the inhibition result is “inactive”.
Same read-out and setting: to `N=c1sccn1CC(=O)c1ccc2ccccc2c1` belongs “inactive”; to `CC(=O)/N=c1\sccn1CC(O)c1ccc([N+](=O)[O-])cc1` (racemic), “inactive”.

(Values after ChEMBL document CHEMBL3244381, “Tetramisole analogues as inhibitors of alkaline phosphatase, an enzyme involved in the resistance of neoplastic cells to 6-thiopurines” (J Med Chem, 1977).)
